# According to ChEMBL document CHEMBL1128366, “Hypoxia-selective agents derived from quinoxaline 1,4-di-N-oxides” (J Med Chem, 1995):
# What was measured:
# V79 = experiment: The compound was tested for potency by measuring the concentration (umolar) that gives 1% clonogenic cell survival in hypoxia; format: functional, Cricetulus griseus
# In short: (§1)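 V-79 Chinese hamster lung fibroblasts in stirred suspension (2 × 10⁴ cells/mL, EMEM + 10% FBS, 10 mM HEPES), gassed for air or hypoxia; drug in DMSO added 30 min after gassing began, two flasks per dose, 2 h exposure. Cells cloned 7 days at 37 °C, crystal violet stain, colonies >64 cells counted; survival = PE treated/PE control. Dose-response curves from ≥3 experiments.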
# [1] = Hypoxia cytotoxicity ratio (dose in air / hypoxia giving 99% of cell killing); in short: as §1
compound,measurement,setting,value
COc1ccc2c(c1)[n+]([O-])c(N)c(C#N)[n+]2[O-],Potency,V79,30 µM
same,Selectivity,[1],> 10
N#Cc1c(N)[n+]([O-])c2ccccc2[n+]1[O-],Potency,V79,30 µM
same,Selectivity,[1],80
N#Cc1ccc2c(c1)[n+]([O-])c(N)c(C#N)[n+]2[O-],Potency,V79,11 µM
same,Selectivity,[1],50
N#Cc1c(N)[n+]([O-])c2cc(F)ccc2[n+]1[O-],Potency,V79,15 µM
same,Selectivity,[1],100
N#Cc1c(N)[n+]([O-])c2cc(Cl)ccc2[n+]1[O-],Potency,V79,9 µM
same,Selectivity,[1],150
N#Cc1c(N)[n+]([O-])c2cc(-c3ccc([N+](=O)[O-])cc3)ccc2[n+]1[O-],Potency,V79,4 µM
same,Selectivity,[1],15
Nc1n[n+]([O-])c2ccccc2[n+]1[O-] [TIRAPAZAMINE],Potency,V79,30 µM
same,Selectivity,[1],75
N#Cc1c(N)[n+]([O-])c2cc(Cl)c(F)cc2[n+]1[O-],Potency,V79,2 µM
same,Selectivity,[1],10
COc1cc2c(cc1Cl)[n+]([O-])c(C#N)c(N)[n+]2[O-],Potency,V79,10 µM
same,Selectivity,[1],< 10
N#Cc1c(N)[n+]([O-])c2cc(C(F)(F)F)ccc2[n+]1[O-],Potency,V79,7 µM
same,Selectivity,[1],75
N#Cc1c(N)[n+]([O-])c2cc(F)c(F)cc2[n+]1[O-],Potency,V79,1 µM
same,Selectivity,[1],< 10
N#Cc1c(N)[n+]([O-])c2cc(Cl)c(Cl)cc2[n+]1[O-],Potency,V79,1 µM
same,Selectivity,[1],80
